This passage reports LC50, Activity and inhibition results from ChEMBL document CHEMBL3046278, “Design, synthesis and antifungal/insecticidal evaluation of novel cinnamide derivatives” (2011).

Assay type in all cases: functional
The subject of experiment [1] is Bursaphelenchus xylophilus. Briefly: Nematicidal activity against Bursaphelenchus xylophilus assessed as mortality after 72 hr. To be noted: read-out: LD50 (the source's name).
Experiment [2] has as its system Bursaphelenchus xylophilus. In words: Nematicidal activity against Bursaphelenchus xylophilus assessed as mortality after 48 hr. The following applies: read-out: LD50 (the source's name).
Experiment [3] deals with Bursaphelenchus xylophilus. In words: Nematicidal activity against Bursaphelenchus xylophilus assessed as mortality after 24 hr. To be noted: read-out: LD50 (the source's name).
Experiment [4] concerns Bursaphelenchus xylophilus. Briefly: Nematicidal activity against Bursaphelenchus xylophilus assessed as mortality at 200 mg/L after 72 hr relative to control. In short, it runs like this:
(§1)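 Compounds dissolved in acetone and diluted with distilled water to a 200 mg L-1 working solution. Distilled water served as blank, triplicate. Mortality counted at 24, 48 and 72 h, then corrected against the negative control with Abbott's formula.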

The subject of experiment [5] is Bursaphelenchus xylophilus. Briefly: Nematicidal activity against Bursaphelenchus xylophilus assessed as mortality at 200 mg/L after 48 hr relative to control. In short, it runs like this:
as §1

In the next experiment the test system is Rhizoctonia solani. Briefly: Antifungal activity against Rhizoctonia solani assessed as inhibition of mycelium growth at 50 ug/ml relative to control. In outline:
(§2)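 Mycelial growth inhibition on mycelial disks, compared with untreated control, using colony diameters: (control − treatment)/(control − disk diameter) × 100. Run twice, four replicates each.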

For the next experiment, the system named is Cytospora mali. Briefly: Antifungal activity against Valsa mali assessed as inhibition of mycelium growth at 50 ug/ml relative to control. In outline:
as §2

Experiment [6] has as its system Colletotrichum lindemuthianum. Briefly: Antifungal activity against Colletotrichum lindemuthianum assessed as inhibition of mycelium growth at 50 ug/ml relative to control. In outline: as §2
In another experiment the test system is Sclerotinia sclerotiorum. In words: Antifungal activity against Sclerotinia sclerotiorum assessed as inhibition of mycelium growth at 50 ug/ml relative to control. In outline: as §2
The test system of another experiment is Botrytis cinerea. In words: Antifungal activity against Botryotinia fuckeliana assessed as inhibition of mycelium growth at 50 ug/ml relative to control. In short, it runs like this:
as §2

The next experiment deals with Phytophthora nicotianae. Briefly: Antifungal activity against Phytophthora parasitica assessed as inhibition of mycelium growth at 50 ug/ml relative to control. In outline: as §2
The subject of experiment [7] is Bursaphelenchus xylophilus. Briefly: Nematicidal activity against Bursaphelenchus xylophilus assessed as mortality at 200 mg/L after 24 hr relative to control. In outline: as §1

SMILES strings stand for the structures. ≈ marks a conversion by molar mass, not a printed value.

For `CCc1ccc(/C(=C/C(=O)NCCc2ccccc2)c2ccnc(Cl)c2)cc1`, the figures for the LC50 in experiment [1], in [2] and in experiment [3] were 114 µg/mL (≈ 291 µM), 174 µg/mL (≈ 445 µM) and 301 µg/mL (≈ 769 µM), respectively. Also, the figures for the Activity in experiment [4], in experiment [5] and in experiment [7] were 67.87%, 26.29% and 17.95%, respectively. Moreover, the inhibition at 50 µg/mL came to 22.4% in the experiment on Rhizoctonia solani; 20% in the experiment with Cytospora mali; 34.3% in experiment [6]; 44% in the experiment with Sclerotinia sclerotiorum; 50% in the experiment on Botrytis cinerea; 26.8% in the experiment with Phytophthora nicotianae.
Take `Cc1ccc(/C(=C/C(=O)NCCc2ccccc2)c2ccnc(Cl)c2)cc1C`: the figures for the LC50 in experiment [1], in [2] and in experiment [3] were 252 µg/mL (≈ 646 µM), 315 µg/mL (≈ 805 µM) and 430 µg/mL (≈ 1100 µM), respectively. The results for the Activity in experiment [4], in experiment [5] and in experiment [7] were 45.15%, 21.49% and 14.73%, respectively. Also, the inhibition at 50 µg/mL with Rhizoctonia solani stood at 76.8%; with Cytospora mali, 52%; in [6], 56%; with Sclerotinia sclerotiorum, 72%; with Botrytis cinerea, 67%; with Phytophthora nicotianae, 1.61%.
Consider `COc1ccc(CCNC(=O)/C=C(/c2ccc(C)cc2)c2ccnc(Cl)c2)cc1OC`, for which the LC50 in experiment [1] amounted to 126 µg/mL (≈ 289 µM); in experiment [2], 178 µg/mL (≈ 409 µM); in experiment [3], 305 µg/mL (≈ 699 µM). The Activity in [4] was determined as 43.97%; in [5], 38.45%; in experiment [7], 13.29%. Further, the inhibition at 50 µg/mL with Rhizoctonia solani is 82.6%; in the experiment with Cytospora mali it was 42%; in experiment [6], 55.2%; with Sclerotinia sclerotiorum it was 42%; with Botrytis cinerea it was 59%; with Phytophthora nicotianae, 0%.
Regarding `CN(/C=C\c1ccccc1)C(=O)/C=C/c1ccccc1` [LANSIUMAMIDE B], the LC50 in experiment [1] turned out to be 5.38 µg/mL (≈ 20.4 µM); in [2], 6.36 µg/mL (≈ 24.2 µM); in experiment [3], 8.38 µg/mL (≈ 31.8 µM). Besides, the Activity in experiment [4], in [5] and in experiment [7] was 100% in each case.
